Assay results: ChEMBL document CHEMBL1156631 (J Med Chem, 2008)

How the values were obtained:
Cannabinoid receptor 2 [1] = target: T1, Cannabinoid receptor 2 (Homo sapiens, UniProt P34972); experiment: Agonist activity at human recombinant CB2 receptor expressed in Sf9 cells by GTP-europium binding assay
Method in brief: (§1)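 Membranes were from Sf9 insect cells cotransfected with CB1 or CB2 plus Gαi3 (Bmax 1.7 pmol/mL). Compound (0.01 nM–10 µM, 1% DMSO final) was added to buffer with Hepes, BSA, 10 mM MgCl2, 150 mM NaCl, 5 µM GDP, 10 nM GTP-europium, saponin and membranes (CB1 4.5 µg/well, CB2 14 µg/well). 100% efficacy was set by 3 µM reference agonist.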

Cannabinoid receptor 1 [2] = target: T2, Cannabinoid receptor 1 (Homo sapiens, UniProt P21554); experiment: Agonist activity at human recombinant CB1 receptor expressed in CHO-K1 cells assessed as inhibition of forskolin-stimulated intracellular cAMP level; assay type: functional, cell-based
T2 sequence (P21554 whole entry): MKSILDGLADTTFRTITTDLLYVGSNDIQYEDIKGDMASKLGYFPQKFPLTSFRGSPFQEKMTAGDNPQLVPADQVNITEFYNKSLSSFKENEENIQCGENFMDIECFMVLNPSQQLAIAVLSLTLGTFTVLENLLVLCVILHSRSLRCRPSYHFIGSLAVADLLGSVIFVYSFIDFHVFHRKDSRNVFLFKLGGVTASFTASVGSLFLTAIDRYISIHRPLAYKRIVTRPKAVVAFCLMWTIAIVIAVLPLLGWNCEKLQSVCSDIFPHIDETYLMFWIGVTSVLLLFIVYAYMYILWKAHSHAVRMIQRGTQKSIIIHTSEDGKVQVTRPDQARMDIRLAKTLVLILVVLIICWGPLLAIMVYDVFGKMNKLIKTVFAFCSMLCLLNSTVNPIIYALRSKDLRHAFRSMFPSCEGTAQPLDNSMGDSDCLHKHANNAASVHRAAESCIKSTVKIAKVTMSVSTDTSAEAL
Method in brief: (§2)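 CHO-K1 cells stably expressing human or rat CB1 or CB2 were used. Compounds were diluted from DMSO into HBSS/HEPES/BSA buffer containing 60 µM forskolin, then combined with 5000 cells/well plus Alexa647 anti-cAMP antibody, 1 h at room temperature. A biotinylated-cAMP detection mix was added for another 1 h.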

Cannabinoid receptor 2 [3] = target: T1, Cannabinoid receptor 2; experiment: Agonist activity at human recombinant CB2 receptor expressed in CHO-K1 cells assessed as inhibition of forskolin-stimulated intracellular cAMP level; assay type: functional, cell-based; method in brief: as §2
[4] = target: Cannabinoid receptor 1 (Rattus norvegicus) (UniProt P20272); experiment: Agonist activity at rat recombinant CB1 receptor expressed in CHO-K1 cells assessed as inhibition of forskolin-stimulated intracellular cAMP level relative to CP-55940; assay type: functional, cell-based
Cannabinoid receptor 1 (Rattus norvegicus), sequence (P20272 whole entry): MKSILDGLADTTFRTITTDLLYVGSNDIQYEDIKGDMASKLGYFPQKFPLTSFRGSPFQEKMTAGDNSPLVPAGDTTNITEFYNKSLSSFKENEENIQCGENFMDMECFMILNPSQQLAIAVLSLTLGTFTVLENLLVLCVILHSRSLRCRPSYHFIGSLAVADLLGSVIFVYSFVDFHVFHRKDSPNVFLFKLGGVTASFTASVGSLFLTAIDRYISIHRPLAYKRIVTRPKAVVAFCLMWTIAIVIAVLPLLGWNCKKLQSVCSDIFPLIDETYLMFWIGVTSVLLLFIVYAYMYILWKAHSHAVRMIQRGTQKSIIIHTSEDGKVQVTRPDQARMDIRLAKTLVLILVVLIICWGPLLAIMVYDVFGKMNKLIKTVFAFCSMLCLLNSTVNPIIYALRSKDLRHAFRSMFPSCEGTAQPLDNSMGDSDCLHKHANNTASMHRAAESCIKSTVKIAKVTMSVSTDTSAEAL
Method in brief: as §2, with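 “h. Emission at 665 nm gave concentration-response curves and EC50; Emax is expressed as a percentage of the reference agonist maximum.” for “h.”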

Cannabinoid receptor 2 [5] = target: T3, Cannabinoid receptor 2 (Rattus norvegicus, UniProt Q9QZN9); experiment: Agonist activity at rat recombinant CB2 receptor expressed in CHO-K1 cells assessed as inhibition of forskolin-stimulated intracellular cAMP level; assay type: functional, cell-based
T3 sequence (Q9QZN9 whole entry): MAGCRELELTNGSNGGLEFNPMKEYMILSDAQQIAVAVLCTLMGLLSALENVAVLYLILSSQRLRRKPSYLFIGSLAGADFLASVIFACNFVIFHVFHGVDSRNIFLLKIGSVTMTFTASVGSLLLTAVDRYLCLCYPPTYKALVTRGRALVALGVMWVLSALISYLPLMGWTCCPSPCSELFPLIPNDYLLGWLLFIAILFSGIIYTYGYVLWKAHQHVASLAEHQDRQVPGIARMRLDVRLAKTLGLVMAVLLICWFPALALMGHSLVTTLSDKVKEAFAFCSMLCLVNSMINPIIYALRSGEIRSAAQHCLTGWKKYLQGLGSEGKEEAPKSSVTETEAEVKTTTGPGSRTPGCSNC
Method in brief: as §2, with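 “h. Emission at 665 nm gave concentration-response curves and EC50; Emax is expressed as a percentage of the reference agonist maximum.” for “h.”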

Cannabinoid receptor 1 [6] = target: T2, Cannabinoid receptor 1; experiment: Agonist activity at human CB1 receptor expressed in Sf9 cells by GTP-europium binding assay; method in brief: as §1
[7] = target: T4, Cannabinoid receptor 2 (Rattus norvegicus) (UniProt Q9QZN9); experiment: Agonist activity at rat recombinant CB2 receptor expressed in CHO-K1 cells assessed as inhibition of forskolin-stimulated intracellular cAMP level relative to CP-55940; assay type: functional, cell-based
T4 sequence (whole entry): T3 sequence (Q9QZN9 whole entry)
Method in brief: as §2, with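 “h. Emission at 665 nm gave concentration-response curves and EC50; Emax is expressed as a percentage of the reference agonist maximum.” for “h.”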

Cannabinoid receptor 1 [8] = target: Cannabinoid receptor 1 (Rattus norvegicus, UniProt P20272); experiment: Agonist activity at rat recombinant CB1 receptor expressed in CHO-K1 cells assessed as inhibition of forskolin-stimulated intracellular cAMP level; assay type: functional, cell-based; method in brief: as §2
Cannabinoid receptor 1 (Rattus norvegicus, UniProt P20272), sequence (P20272 whole entry): as the sequence (P20272 whole entry) above

Cannabinoid receptor 2 [9] = target: T1, Cannabinoid receptor 2; experiment: Agonist activity at human recombinant CB2 receptor expressed in CHO-K1 cells assessed as inhibition of forskolin-stimulated intracellular cAMP level relative to CP-55940; assay type: functional, cell-based
Method in brief: as §2, with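 “h. Emission at 665 nm gave concentration-response curves and EC50; Emax is expressed as a percentage of the reference agonist maximum.” for “h.”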

Cannabinoid receptor 2 [10] = target: T1, Cannabinoid receptor 2; experiment: Agonist activity at human recombinant CB2 receptor expressed in Sf9 cells by GTP-europium binding assay relative to CP-55940
Method in brief: as §1, with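 “µg/well). Incubation was 45 min at room temperature, then filtration and washing, with fluorescence read at 615 nm.” for “µg/well).”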

Cannabinoid receptor 1 [11] = target: T2, Cannabinoid receptor 1; experiment: Agonist activity at human recombinant CB1 receptor expressed in Sf9 cells by GTP-europium binding assay relative to CP-55940
Method in brief: as §1, with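 “µg/well). Incubation was 45 min at room temperature, then filtration and washing, with fluorescence read at 615 nm.” for “µg/well).”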

Cannabinoid receptor 1 [12] = target: T2, Cannabinoid receptor 1; experiment: Agonist activity at human recombinant CB1 receptor expressed in CHO-K1 cells assessed as inhibition of forskolin-stimulated intracellular cAMP level relative to CP-55940; assay type: functional, cell-based
Method in brief: as §2, with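 “h. Emission at 665 nm gave concentration-response curves and EC50; Emax is expressed as a percentage of the reference agonist maximum.” for “h.”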

T1 sequence (P34972 whole entry): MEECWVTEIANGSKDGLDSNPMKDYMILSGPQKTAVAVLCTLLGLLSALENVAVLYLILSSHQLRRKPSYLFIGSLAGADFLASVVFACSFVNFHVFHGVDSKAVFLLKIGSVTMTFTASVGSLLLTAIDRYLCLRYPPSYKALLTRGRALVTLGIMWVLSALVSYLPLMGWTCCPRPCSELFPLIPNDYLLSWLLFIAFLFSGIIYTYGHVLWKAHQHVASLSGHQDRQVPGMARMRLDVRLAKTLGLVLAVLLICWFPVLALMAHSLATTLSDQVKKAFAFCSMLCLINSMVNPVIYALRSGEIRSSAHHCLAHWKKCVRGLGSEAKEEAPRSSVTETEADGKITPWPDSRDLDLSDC

Row | SMILES | EC50 (Cannabinoid receptor 2 [1]) [µM] | EC50 (Cannabinoid receptor 1 [2]) [µM] | EC50 (Cannabinoid receptor 2 [3]) [µM] | Emax [4] [%] | EC50 (Cannabinoid receptor 2 [5]) [µM] | EC50 (Cannabinoid receptor 1 [6]) [µM] | Emax [7] [%] | EC50 (Cannabinoid receptor 1 [8]) [µM] | Emax (Cannabinoid receptor 2 [9]) [%] | Emax (Cannabinoid receptor 2 [10]) [%] | Emax (Cannabinoid receptor 1 [11]) [%] | Emax (Cannabinoid receptor 1 [12]) [%]
1 | CC(C)(C)c1ncc(NC(=O)CCc2nc(-c3ccc(F)cc3Cl)no2)cn1 | 0.0054 | > 1 | 0.0029 | 67 | 0.0013 | > 10 | 99 | 0.57 | 97 | 91 |  | 
2 | CCn1c2ccccc2c2cc(NC(=O)CCc3noc(-c4ccccc4F)n3)ccc21 | 0.19 |  |  |  |  | > 10 |  |  |  | 76 |  | 
3 | CCn1c2ccccc2c2cc(NC(=O)CCc3nc(-c4ccccc4F)co3)ccc21 | 2 |  |  |  |  | > 10 |  |  |  | 46 |  | 
4 | CCn1c2ccccc2c2cc(NC(=O)CCc3nc(-c4ccc(F)cc4C#N)no3)ccc21 | 0.00085 | > 1 | 0.00033 | 84 | 0.00013 | 0.709 | 130 | 0.24 | 110 | 120 | 39 | 12
5 | CCn1c2ccccc2c2cc(NC(=O)CCc3cc(-c4ccccc4F)no3)ccc21 | 0.27 |  |  |  |  | > 10 |  |  |  | 64 |  | 
6 | Fc1ccc(-c2noc(CCCNc3nc4ccc(Cl)cc4s3)n2)c(Cl)c1 | 0.17 | > 1 | 0.11 | 45 | 0.29 | 3.3 | 66 | > 1 | 87 | 100 | 16 | 25
7 | CCn1c2ccccc2c2cc(NC(=O)CCc3nc(-c4cccc(Cl)c4)no3)ccc21 | 0.41 |  |  |  |  | > 10 |  |  |  | 87 |  | 
8 | CCn1c2ccccc2c2cc(NC(=O)CCc3cc(-c4ccccc4F)n(C)n3)ccc21 | > 10 |  |  |  |  | > 10 |  |  |  |  |  | 
9 | CC(C)(C)c1cc(NCCCc2nc(-c3ccc(F)cc3Cl)no2)no1 | 0.027 | > 1 | 0.13 |  | 0.19 | 0.67 | 82 | > 1 | 90 | 110 | 33 | 
10 | CCn1c2ccccc2c2cc(NC(=O)CCn3nnc(-c4ccccc4F)n3)ccc21 | 0.2 | > 1 | 0.69 |  | 0.097 | > 10 | 90 | > 1 | 88 | 93 |  | 
11 | O=C(CCc1nc(-c2ccc(F)cc2Cl)no1)Nc1ccc(C(F)(F)F)nc1 | 0.097 | > 1 | 0.078 |  | 0.073 | 2.8 | 95 | > 1 | 96 | 120 | 17 | 
12 | CC(C)(C)c1cc(NC(=O)CCc2nc(-c3ccc(F)cc3Cl)no2)no1 | 0.0002 | > 1 | 0.0007 | 110 | 0.0004 | 1.6 | 100 | 0.17 | 96 | 120 | 103 | 48
13 | CCn1c2ccccc2c2cc(NC(=O)CCc3cc(-c4ccccc4F)[nH]n3)ccc21 | > 10 |  |  |  |  | > 10 |  |  |  |  |  | 
14 | CCn1c2ccccc2c2cc(NC(=O)CCc3nc(C4CCOCC4)no3)ccc21 | 0.042 | > 1 | 0.0024 | 110 | 0.00038 | > 10 | 100 | 0.15 | 98 | 94 |  | 23
